From ChEMBL document CHEMBL1147186, “Dibenzothiazoles as novel amyloid-imaging agents” (Bioorg Med Chem, 2007)

What was measured:
[1] = target: Amyloid-beta precursor protein (Homo sapiens, UniProt P05067); test: Displacement of [3H]PIB from beta amyloid in brain homogenate from Alzheimer's patient; assay type: tissue-based
Method in brief: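 Competition binding against [3H]PIB (0.05 nM final) in postmortem AD gray-matter homogenate prepared in PBS pH 7.4. Inhibitors at 10^-5 to 10^-12 mol/L (PBS, under 1% DMSO), incubated 37 °C for 1 h. Bound radioligand was collected by GF/B vacuum filtration, washed three times with PBS and scintillation-counted. Nonspecific binding was defined with 10 µM PIB. Ki was obtained by nonlinear regression.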

[2] = Partition coefficient, log P of the compound; assay type: physicochemical; details: octanol/water
Method in brief: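 Shake-flask logP using the [125I] radioligand (RCP >98%) in n-octanol and 0.1 M phosphate buffer pH 7.4. Mixture vortexed 3 min at room temperature and centrifuged 3500 rpm for 5 min. Both phases were weighed and counted; logP is log of the cpm/g octanol to cpm/g buffer ratio. The octanol phase was repartitioned until values were consistent; done in triplicate.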

Brain [3] = test: Biodistribution in Swiss-Webster mouse brain at 0.185 MBq, iv after 2 mins; assay type: ADME, organism-based; details: in vivo
Method in brief: (§1)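 Radioiodinated tracer in saline/ethylene glycol/ethanol/HCl vehicle, single tail-vein injection under anesthesia into 2-month-old Swiss-Webster mice (n = 3 per time point). Animals killed by heart puncture at 2, 30 and 60 min; brain removed, weighed and gamma-counted. Uptake expressed as % injected dose per gram.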

Brain [4] = test: Biodistribution in Swiss-Webster mouse brain at 0.185 MBq, iv after 30 mins; assay type: ADME, organism-based; details: in vivo, 0.5 h; method in brief: as §1
Brain [5] = test: Biodistribution in Swiss-Webster mouse brain at 0.185 MBq, iv after 60 mins; assay type: ADME, organism-based; details: in vivo, 1 h; method in brief: as §1

Chain of Amyloid-beta precursor protein (P05067 whole entry): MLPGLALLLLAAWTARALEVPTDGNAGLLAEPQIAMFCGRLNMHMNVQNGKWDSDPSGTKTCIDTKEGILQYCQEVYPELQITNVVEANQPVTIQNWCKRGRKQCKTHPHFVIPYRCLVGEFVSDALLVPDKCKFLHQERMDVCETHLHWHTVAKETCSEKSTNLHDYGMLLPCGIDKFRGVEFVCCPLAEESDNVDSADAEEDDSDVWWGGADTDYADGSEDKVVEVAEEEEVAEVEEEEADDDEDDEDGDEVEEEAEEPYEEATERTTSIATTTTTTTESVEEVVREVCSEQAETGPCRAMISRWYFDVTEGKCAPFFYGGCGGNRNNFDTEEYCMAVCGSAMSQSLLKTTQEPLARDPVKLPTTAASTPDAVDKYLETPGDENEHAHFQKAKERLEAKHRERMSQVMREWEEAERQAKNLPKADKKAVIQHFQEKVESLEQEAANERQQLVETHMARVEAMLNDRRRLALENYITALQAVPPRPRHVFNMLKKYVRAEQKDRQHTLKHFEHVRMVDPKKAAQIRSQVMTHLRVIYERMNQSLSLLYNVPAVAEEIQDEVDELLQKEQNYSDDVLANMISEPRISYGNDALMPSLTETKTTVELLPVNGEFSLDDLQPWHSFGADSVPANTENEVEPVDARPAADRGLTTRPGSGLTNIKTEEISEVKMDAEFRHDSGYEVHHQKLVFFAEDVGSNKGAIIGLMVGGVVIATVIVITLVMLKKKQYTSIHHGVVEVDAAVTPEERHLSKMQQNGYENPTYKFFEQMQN

SMILES	Ki [1] [µM]	other results
CN(C)c1ccc(-c2nc3ccc(-c4nc5ccc(F)cc5s4)cc3s2)cc1	0.023	
Nc1ccc(-c2nc3ccc(-c4nc5ccccc5s4)cc3s2)cc1I	0.021	logP [2]: 2.7
Nc1ccc(-c2nc3ccc(-c4nc5ccccc5s4)cc3s2)cc1[125I]		logP [2]: 2.7; Drug uptake (Brain [3]): 3.71 % ID/g; Drug uptake (Brain [4]): 0.78 % ID/g; Drug uptake (Brain [5]): 0.43 % ID/g
CNc1ccc(-c2nc3ccc(-c4nc5ccccc5s4)cc3s2)cc1	0.022	
CNc1ccc(-c2nc3ccc(-c4nc5ccc(F)cc5s4)cc3s2)cc1	0.027	

Second part, led by results:

Ki [1] [µM]	SMILES	other results
0.036	Nc1ccc(-c2nc3ccc(-c4nc5ccc(F)cc5s4)cc3s2)cc1	
0.0068	CNc1ccc(-c2nc3ccc(-c4nc5ccc(Cl)cc5s4)cc3s2)cc1	
0.025	Nc1ccc(-c2nc3ccc(-c4nc5ccccc5s4)cc3s2)cc1	
0.034	Nc1ccc(-c2nc3ccc(-c4nc5ccc(Cl)cc5s4)cc3s2)cc1	
0.025	COc1ccc2nc(-c3ccc4nc(-c5ccc(N)cc5)sc4c3)sc2c1	
